pKi: −log10 of the molar value.
Assays:
[1] = Inhibition of HCV NS3 protease by FRET assay; set-up: species or system Hepacivirus hominis
Summary of the method: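 Full-length HCV NS3 (protease–helicase/NTPase) protein, protease activity read by FRET. Enzyme at 1 nM incubated 10 min at 30 °C in 50 mM HEPES pH 7.5, 10 mM DTT, 40% glycerol before measurement. Inhibitor Ki given with standard deviation. Wild type and the A156T and D168V variants were tested.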

NS3 protease = NS3 protease (Hepatitis C virus subtype 1b, UniProt Q0ZMF1, A156T); test: Inhibition of HCV NS3 protease A156T mutant by FRET assay; set-up: species or system Hepacivirus hominis
Summary of the method: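 Protease activity of full-length HCV NS3 (protease–helicase/NTPase) was measured by FRET. 1 nM enzyme was incubated 10 min at 30 °C in 50 mM HEPES pH 7.5, 10 mM DTT, 40% glycerol before read-out.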

pKi [1] | Structure (SMILES) | pKi (NS3 protease)
4.96 | C=C[C@@H]1C[C@]1(NC(=O)C(c1ccccc1)n1c(C)c(Cl)nc(NCCN2CCOCC2)c1=O)C(=O)NS(=O)(=O)C1CC1 (some centres undefined) | –
5.27 | C=C[C@@H]1C[C@]1(NC(=O)[C@@H](NC(=O)[C@@H](NC(=O)OC(C)(C)C)C(C)(C)C)c1ccc(OC)cc1)C(=O)NS(=O)(=O)C1CC1 | –
4.92 | C=C[C@@H]1C[C@]1(NC(=O)C(c1ccccc1)n1c(C)c(Cl)nc(NCC(N)=O)c1=O)C(=O)NS(=O)(=O)C1CC1 (some centres undefined) | –
4.47 | C=C[C@@H]1C[C@]1(NC(=O)[C@H](NC(=O)[C@@H](NC(=O)OC(C)(C)C)C(C)(C)C)c1ccc(OC)cc1)C(=O)NS(=O)(=O)C1CC1 | –
4.89 | C=C[C@@H]1C[C@]1(NC(=O)C(c1ccccc1)n1c(C)c(Cl)nc(NC(=O)OC(C)(C)C)c1=O)C(=O)O (stereo in doubt; 29b) | –
5.00 | C=C[C@@H]1C[C@]1(NC(=O)C(c1ccccc1)n1c(C)c(Cl)nc(NCC(=O)N2CCOCC2)c1=O)C(=O)NS(=O)(=O)C1CC1 (some centres undefined) | –
5.02 | Cc1c(Cl)nc(NC(=O)OC(C)(C)C)c(=O)n1C(C(=O)N[C@@H](CC1CC1)C(=O)NS(=O)(=O)C1CC1)c1ccccc1 (some centres undefined) | –
4.74 | Cc1c(Cl)nc(NCC(N)=O)c(=O)n1CC(=O)Nc1ccccc1C(=O)NS(=O)(=O)c1ccc(C(F)(F)F)cc1 | –
5.14 | C=C[C@@H]1C[C@]1(NC(=O)C(c1ccc(OC)cc1)n1c(C)c(Cl)nc(NC(=O)OC(C)(C)C)c1=O)C(=O)NS(=O)(=O)C1CC1 (some centres undefined) | –
5.17 | C=C[C@@H]1C[C@]1(NC(=O)C(c1ccccc1)n1c(C)c(Cl)nc(NCCC(C)(C)C)c1=O)C(=O)NS(=O)(=O)C1CC1 (some centres undefined) | –
4.55 | C=C[C@@H]1C[C@]1(NC(=O)C(c1ccccc1)n1c(C)c(Cl)nc(NCC(=O)N(C)C)c1=O)C(=O)NS(=O)(=O)C1CC1 (some centres undefined) | –
5.08 | C=C[C@@H]1C[C@]1(NC(=O)C(c1ccccc1)n1c(C)c(Cl)nc(NCCc2ccccc2)c1=O)C(=O)NS(=O)(=O)C1CC1 (some centres undefined) | –
4.96 | C=C[C@@H]1C[C@]1(NC(=O)C(c1ccccc1)n1c(C)c(Cl)nc(NC(=O)OC(C)(C)C)c1=O)C(=O)O (stereo in doubt; 29a) | –
4.96 | C=C[C@@H]1C[C@]1(NC(=O)C(c1ccccc1)n1c(C)c(Cl)nc(N)c1=O)C(=O)NS(=O)(=O)C1CC1 (some centres undefined) | –

Structure (SMILES) | pKi [1] | pKi (NS3 protease)
O=C(O)CNc1nc(Cl)c(-c2ccccc2)n(CC(=O)Nc2ccccc2C(=O)NS(=O)(=O)c2ccc(C(F)(F)F)cc2)c1=O | 5.52 | 5.25
C=C[C@@H]1C[C@]1(NC(=O)C(c1ccccc1)n1c(C)c(Cl)nc(NC(=O)OC(C)(C)C)c1=O)C(=O)NS(=O)(=O)C1CC1 (some centres undefined) | 5.37 | 5.23
Cc1c(Cl)nc(NC(=O)OC(C)(C)C)c(=O)n1C(C(=O)Nc1ccccc1C(=O)NS(=O)(=O)c1ccc(C(F)(F)F)cc1)c1ccccc1 (centres undefined) | 5.42 | 5.82
O=C(O)CNc1nc(Cl)cn(C(C(=O)Nc2ccccc2C(=O)NS(=O)(=O)c2ccc(C(F)(F)F)cc2)c2ccccc2)c1=O (centres undefined) | 5.64 | 5.74
O=C(O)CNc1nc(Cl)c(Cc2ccccc2)n(CC(=O)Nc2ccccc2C(=O)NS(=O)(=O)c2ccc(C(F)(F)F)cc2)c1=O | 5.82 | 5.60

From ChEMBL document CHEMBL1221280, “Discovery of achiral inhibitors of the hepatitis C virus NS3 protease based on 2(1H)-pyrazinones” (Bioorg Med Chem, 2010)
